HUVEC inhibit: human endothelial cell proliferation inhibition; HUVEC proliferation, CellTiter-Glo luminescence, 72 h; hits give low values; viability, % at 10 µM (by protocol); 86,000 compounds, 1.1% hits;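 active = viability at or below 30%; inactive = viability above 30%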
H69AR inhibit: growth inhibitors of human H69AR lung tumor cells; 85,000 compounds, 6% hits; viability, % at 10 µM; H69AR lung tumor viability, ATP luminescence, 72 h; hits give low values; AID 598;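 active = viability at or below 40%; inactive = viability above 40%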;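 note: multidrug resistant small cell line overexpressing MRP-1 efflux transporter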
HCT116 PTEN-null: PTEN-deleted cell growth suppression; viability, % at 10 µM; HCT116 PTEN-null viability, CellTiter-Glo, 60 h; hits give low values; AID 827; 140,000 compounds, 1.2% hits;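 active = viability at or below a set limit, 4 SD under the median of all tested compounds, cut at about 3.7% in these data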;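 note: PTEN knockout HCT116 line with beta catenin targeted HCT116 as companion control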
Lung fibro prol: blocks proliferation of human lung fibroblasts; viability, % at 10 µM; 85,000 compounds, 1.1% hits; LL 47 human lung fibroblast viability, ATP luminescence; hits give low values;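 active = viability at or below 50% in the single dose screen; inactive = viability above 50%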;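 note: compound exposure lasted 72 h before the ATP readout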
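Material: human lung fibroblast line LL 47, low passage; Evaluation: viability percentage against median untreated-cell control; Buffer or medium: 15% FBS in IMEM; Incubation: 72 h compound exposure at 37 °C after overnight plating; Dosing: 0.1% DMSO in all compound wells; Measured by: CellTiter-Glo luminescence.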
HCT116 bCat-KO: beta-catenin-lacking colon tumor cell growth suppression | viability, % at 10 µM | HCT116 beta-catenin knockout viability, CellTiter-Glo, 60 h; hits give low values | AID 818 | 140,000 compounds, 1.5% hits;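 active = viability at or under a set limit, the compound median less 4 SD, cut at about 6% in these data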
Large screens that a line does not name were inactive. This excerpt belongs to a sample that is enriched for hits.

O=C(NNC(=O)c1ccc([N+](=O)[O-])o1)c1ccccc1	Lung fibro prol 43.4
O=C(CCN1CCOCC1)c1ccc2c(c1)OCCO2	H69AR inhibit 3.3
O=C(Nc1cc(N2CCOCC2)ncn1)Nc1cccc2ccccc12	H69AR inhibit 32.5
Cc1ccc(-c2nnc(-c3ccc(NC(=O)Cc4cccs4)cc3)o2)cc1	HCT116 PTEN-null 1.4, HCT116 bCat-KO 1.2 (no result: HUVEC inhibit, H69AR inhibit, Lung fibro prol)
O=C(CSc1nnc(-c2cccnc2)n1CCN1CCCCC1)Nc1cccc(Cl)c1	none (no result: HUVEC inhibit, H69AR inhibit, Lung fibro prol)
O=C(CSc1nc2ccccc2c(=O)n1CC1CCCO1)NCC1CCCO1 (centres undefined)	none
O=C(NCc1cccnc1)c1sc2cc(Cl)ccc2c1Cl	none (no result: HUVEC inhibit, H69AR inhibit, Lung fibro prol)
CCOC(=O)Cc1c(C)nc2cc(-c3ccc(C(C)(C)C)cc3)[nH]n2c1=O	H69AR inhibit 37.3
O=C(NCC1(c2ccccc2)CCCC1)c1ccc(Br)o1	none (no result: HUVEC inhibit, H69AR inhibit, Lung fibro prol)
N#Cc1nc(-c2ccccc2F)oc1NC1CCCCC1	none
Clc1ccc(-n2nnnc2-c2cnc(-c3ccncc3)nc2-c2cccs2)cc1	H69AR inhibit 9.8
Cc1ccc2[nH]c3c(c2c1)CCC3=O	none
COc1ccccc1-c1ccc(=O)n(CC(=O)NC(C)(C)C)n1	none
O=C(Nc1ccc(Cl)c(-c2nc3ccccc3[nH]2)c1)c1ccc2c(c1)OCO2	none (no result: HUVEC inhibit, H69AR inhibit, Lung fibro prol)
CC1=C(C(=O)OCCNC(=O)c2ccccc2O)C(c2ccccc2[N+](=O)[O-])C(C(=O)OCC2CCCO2)=C(C)N1 (centres undefined)	none (no result: HUVEC inhibit, H69AR inhibit, Lung fibro prol)
O=C(NNC1=C(C(=O)C(F)(F)F)CCC1)c1cccc(Cl)c1	HUVEC inhibit 22.5, H69AR inhibit 29.4
CC1(C)Cc2c(c(-c3ccco3)nc3sc4c(NCCN5CCOCC5)ncnc4c23)CO1	HCT116 PTEN-null 1.4, HCT116 bCat-KO 1.6 (no result: HUVEC inhibit, H69AR inhibit, Lung fibro prol)
Cc1ccc(-c2nn(-c3ccccc3)cc2C=C2C(=O)CC(C)(C)CC2=O)cc1	none (no result: HUVEC inhibit, H69AR inhibit, Lung fibro prol)
CC(C)(C)c1ccc(C(=O)NCCCN2CCN(CCCNC(=O)c3ccc(C(C)(C)C)cc3)CC2)cc1	HCT116 PTEN-null 1.8, HCT116 bCat-KO 1.3 (no result: HUVEC inhibit, H69AR inhibit, Lung fibro prol)
COc1ccc(S(=O)(=O)Nc2nc3ccccc3s2)cc1OC	none
O=C(COc1cccc2ccccc12)N1c2ccccc2CCc2ccccc21	none (no result: HUVEC inhibit, H69AR inhibit, Lung fibro prol)
O=C(c1cn(-c2ccccc2)nc1-c1cccs1)N(CCO)Cc1ccccc1	H69AR inhibit 23.4
COc1ccc(Nc2cnn(-c3nc4ccccc4s3)c(=O)c2Cl)cc1	HCT116 bCat-KO 5.1 (no result: HUVEC inhibit, H69AR inhibit, Lung fibro prol)
CN(C)/C=C(/C(=O)c1ccc(Cl)cc1)S(=O)(=O)c1ccc(Cl)cc1	none (no result: HUVEC inhibit, H69AR inhibit, Lung fibro prol)
CCOC(=O)Cc1cc(=O)n2[nH]c(-c3ccccc3)cc2n1	none
COCC(C)NCC(=O)NC(C)CCc1ccccc1 (centres undefined)	none (no result: HUVEC inhibit, H69AR inhibit, Lung fibro prol)
Cc1cc(C)n(-c2nc3ccccc3c(=O)n2OCC(=O)OCc2ccccc2)n1	H69AR inhibit 9.8, HCT116 PTEN-null 2.8, Lung fibro prol 27, HCT116 bCat-KO 4.7
CC1(C)Cc2nc3sc4c(N(CCO)CCO)ncnc4c3cc2CO1	none (no result: HUVEC inhibit, H69AR inhibit, Lung fibro prol)
CC1(C)CC(=O)C(N=Nc2cc(Cl)c(Cl)c(Cl)c2)=C(O)C1	none (no result: HUVEC inhibit, H69AR inhibit, Lung fibro prol)
O=C(CC12CC3CC(CC(C3)C1)C2)N/N=C/c1ccncc1	none (no result: HUVEC inhibit, H69AR inhibit, Lung fibro prol)
Cc1cc2nc(Sc3c([N+](=O)[O-])nc(C)n3Cc3ccccc3)[nH]c2cc1C	HCT116 PTEN-null 2.8, HCT116 bCat-KO 4.6 (no result: HUVEC inhibit, H69AR inhibit, Lung fibro prol)
COCCCNC(=O)C(=O)NCCCOC(C)C	none (no result: HUVEC inhibit, H69AR inhibit, Lung fibro prol)
Cc1cc(C)cc(OCC(=O)Nc2ccccc2C(=O)NCc2ccco2)c1	none
N=c1n(Cc2ccccc2)c2ccccc2n1CC(O)COc1ccccc1 (centres undefined)	H69AR inhibit 15, HCT116 PTEN-null 1.2, HCT116 bCat-KO 0.9
O=C(/C=C\c1cn(-c2ccccc2)nc1-c1ccccc1)Nc1nccs1	HCT116 PTEN-null 1.2, HCT116 bCat-KO 1.6 (no result: HUVEC inhibit, H69AR inhibit, Lung fibro prol)
Cc1ccc(NC(=O)CN2C(=O)C3C4C=CC(C4)C3C2=O)cc1S(=O)(=O)N(C)C (centres undefined)	none (no result: HUVEC inhibit, H69AR inhibit, Lung fibro prol)
COc1ccc(C2OC34CCCCC3C(C#N)(C#N)C2(C#N)C(=N)O4)cc1 (centres undefined)	H69AR inhibit 34
Brc1ccc(C2=Nn3c(nnc3-c3n[nH]c4c3CCC4)SC2)cc1	H69AR inhibit 20, Lung fibro prol 41
CCCCc1c(C)c(C#N)c2[nH]c3ccccc3n2c1=O	H69AR inhibit 18.4
CC1=NNC(=O)/C1=C\c1cn(-c2ccccc2)nc1-c1ccc(Cl)cc1	HCT116 PTEN-null 1.4, HCT116 bCat-KO 1.4 (no result: HUVEC inhibit, H69AR inhibit, Lung fibro prol)
